Experimental data gathered from unrelated publications.
Protocols differ between the studies behind these lines.
Read-out: enzyme activity
Mode: inhibitor
CDK2 with cyclin A: Cyclin-dependent kinase 2, with cyclin A (CDK2, Homo sapiens, UniProt P24941)
CDK2 with cyclin E: Cyclin-dependent kinase 2, with cyclin E (CDK2, Homo sapiens, UniProt P24941)

Compound | target | test | conditions | remaining activity
Nc1nc(NC2CCCCC2)sc1C(=O)c1ccccc1 | CDK2 with cyclin A | – | 10 µM | 5%
COc1cc(Nc2cnc(C#N)c(O[C@H](C)CN(C)C)n2)ncc1-c1cnn(C)c1 | CDK2 with cyclin A | radiometric | 1 µM | 114%
O=C(Nc1cnn(-c2csc(C(=O)NC3COC3)c2)c1)Nc1c(F)cccc1Cl | CDK2 with cyclin E | – | 5 µM | 94.6%
Cc1cnc(NC2CCOCC2)nc1-n1cnc(C(=O)NC(CN)c2cc(F)cc(Cl)c2)c1 (centres unmarked) | CDK2 with cyclin A | radiometric | 1 µM | 3%
COc1cc(Cl)c(C(=O)N[C@@H](CN[C@H]2CC[C@@H](N)CC2)Cc2ccc(C#N)cc2)cc1-c1ccc(CN[C@H](C)c2ccc(C)cc2)o1 | CDK2 with cyclin A | – | 1 µM | 96%
O=C(Nc1cnn(-c2csc(C(=O)NC3COC3)c2)c1)Nc1ccccc1Cl | Cyclin-dependent kinase 2, with cyclin E2 (CDK2, Homo sapiens, UniProt P24941) | – | 5 µM | 107%
FC(F)c1nc2ccccc2n1-c1nc(N2CCOCC2)nc(N2CCOCC2)n1 | CDK2 with cyclin A | – | 10 µM | 77%
CC(C)(C)C(=O)c1sc(NC2CCCCC2)nc1N | CDK2 with cyclin A | – | 10 µM | 13%
Cc1ccc(Nc2nccc(N(C)c3ccc4c(C)n(C)nc4c3)n2)cc1S(N)(=O)=O | CDK2 with cyclin E | – | 0.5 µM | 96.4%
CC(C)(C)c1nc(-c2cccc(NS(=O)(=O)c3c(F)cccc3F)c2F)c(-c2ccnc(N)n2)s1 | Cyclin-dependent kinase 2, with cyclin A2 (CDK2, Homo sapiens, UniProt P24941) | radiometric | 1 µM | 72%
Cc1sc(C(=O)NC2COC2)cc1-n1cc(NC(=O)Nc2c(F)cccc2Cl)cn1 | CDK2 with cyclin A | – | 10 µM | 98.3%
CC(C)(C)c1nc2c(s1)c1nc(N)ncc1c1ccc(NS(=O)(=O)c3c(F)cccc3F)c(F)c12 | Cyclin-dependent kinase 2, with cyclin E1 (CDK2, Homo sapiens, UniProt P24941) | radiometric | 1 µM | 93%
Cn1c(=O)n(-c2ccc(C(C)(C)C#N)cc2)c2c3cc(-c4cnc5ccccc5c4)ccc3ncc21 | CDK2 with cyclin A | – | 10 µM | 74%
CC(C)(O)[C@H]1CC[C@H](Nc2ccc3ncc(-c4cccc(C(F)(F)F)c4)n3n2)CC1 | CDK2 with cyclin A | – | 1 µM | 96.9%
